The source of these data is ChEMBL document CHEMBL4033799, “Stable and Long-Lasting, Novel Bicyclic Peptide Plasma Kallikrein Inhibitors for the Treatment of Diabetic Macular Edema” (J Med Chem, 2018).

Data set [1] in a line: Half life in mouse plasma at 4 uM measured up to 24 hrs by LC-MS/MS analysis. The format is ADME, cell-free. Put shortly: (§1)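 Peptide from a 0.16 mM DMSO stock was added to human, rat or mouse plasma (final 4 μM) or to homogenized human vitreous (final 1 μM), with internal standard. Samples were incubated at 37 °C for up to 24 h and extracted with water/acetonitrile/methanol 1:3:3.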

The nature of data set [2]: Half life in rat plasma at 4 uM measured up to 24 hrs by LC-MS/MS analysis. The format is ADME, cell-free. The gist of the method:
as §1

A further data set addresses Plasminogen (Homo sapiens, UniProt P00747). Kind of data set: Inhibition of recombinant human plasmin using fluorogenic D-AFK-ANSNH-iC4H9.2HBr peptide as substrate by fluorescence based assay. The gist of the method: (§2)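 Panel of human serine proteases. Substrates and assay conditions followed each supplier's recommendations. Peptides were first screened at 50 μM. Where inhibition was detectable, hydrolytic activity was measured across a range of peptide concentrations. Ki was obtained by fitting to the tight-binding inhibitor rate equation.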

A further data set concerns the target T1, Kallikrein-13 (Homo sapiens, UniProt Q9UKR3).
T1 sequence (Q9UKR3 whole entry): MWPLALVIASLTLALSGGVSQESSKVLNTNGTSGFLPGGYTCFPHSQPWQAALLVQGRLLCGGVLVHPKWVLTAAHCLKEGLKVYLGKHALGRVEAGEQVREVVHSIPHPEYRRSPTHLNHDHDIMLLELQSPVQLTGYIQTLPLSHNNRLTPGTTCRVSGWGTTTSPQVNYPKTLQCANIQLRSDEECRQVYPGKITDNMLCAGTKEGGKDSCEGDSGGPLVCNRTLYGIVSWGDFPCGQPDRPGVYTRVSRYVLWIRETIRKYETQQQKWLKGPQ
The data set is described as follows: Inhibition of recombinant human C-terminal polyHis-tagged KLK13 (1 to 262 residues) expressed in HEK293 cells using fluorogenic Boc-VPR-AMC peptide as substrate by fluorescence based assay. The gist of the method:
as §2

The nature of data set [3]: Inhibition of rabbit plasma kallikrein using fluorogenic H-Pro-Phe-Arg-AMC peptide as substrate preincubated for 15 mins followed by substrate addition measured by fluorescence-based assay. The arrangement: species or system Oryctolagus cuniculus. Particulars: read-out: Ki(app). Put shortly: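 Assays ran at 25 °C in 50 mM Tris-HCl, 250 mM NaCl, 1.5 μM BSA, pH 7.5. PKal (nominal 1–2 nM) was preincubated 15 min with serially diluted peptide. […] Human PKal was purified from plasma; rat PKal was made in-house or bought; other species were purified in-house from kaolin-activated plasma.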

The target of another data set is T2, Kallikrein-12 (Homo sapiens, UniProt Q9UKR0).
T2 sequence (Q9UKR0 whole entry): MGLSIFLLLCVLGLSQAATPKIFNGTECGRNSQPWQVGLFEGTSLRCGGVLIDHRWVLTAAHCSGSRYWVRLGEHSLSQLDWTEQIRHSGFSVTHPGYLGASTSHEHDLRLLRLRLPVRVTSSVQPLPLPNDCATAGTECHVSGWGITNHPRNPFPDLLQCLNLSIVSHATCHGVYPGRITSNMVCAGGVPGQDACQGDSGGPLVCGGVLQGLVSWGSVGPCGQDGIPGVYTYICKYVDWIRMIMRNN
Kind of data set: Inhibition of recombinant human C-terminal 10His-tagged KLK12 (18 to 248 residues) expressed in mouse NS0 cells using fluorogenic Boc-VPR-AMC peptide as substrate by fluorescence based assay. The gist of the method: (§3)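 Human serine proteases were assayed with substrates and conditions set by each supplier's recommendations. Peptides were first screened at 50 μM. Where inhibition was detected, Ki was determined from activity across peptide concentrations using a tight-binding rate equation.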

A short description of data set [4]: Volume of distribution at steady state in Sprague-Dawley rat at 5 mg/kg, iv measured up to 240 mins post dose by LC-MS/MS analysis. The format is ADME, organism-based. The following applies: in vivo, read-out: Vdss. Put shortly: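 Male Sprague-Dawley rats, 2 per group, given 5 mg/kg intravenously. Blood sampled through tail-vein cannulae at 5, 10, 20, 30, 60, 120, 180 and 240 min into EDTA tubes and spun to plasma.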

Data set [5] is described as follows: Half life in New Zealand white rabbit eye at 2 mg/ml, administered via ivt injection by HPLC analysis. The format is ADME, tissue-based, Oryctolagus cuniculus. The following applies: topical or ocular. Put shortly:
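Male New Zealand White rabbits (10 weeks old, ~2 kg) received one 50 μL intravitreal injection per eye of peptide at 2 mg/mL in 50 mM sodium phosphate, pH 7.2. Animals were sacrificed at 15 min, 1, 4, 8, 24, 48 and 96 h (3 per time point). Whole vitreous was homogenized, clarified, 0.2 μm filtered and assayed by LC-MS/MS, with a lower limit of detection of 1 ng/mL in vitreous.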

Data set [6] can be described thus: Inhibition of cynomolgus monkey plasma kallikrein using fluorogenic H-Pro-Phe-Arg-AMC peptide as substrate preincubated for 15 mins followed by substrate addition measured by fluorescence-based assay. Particulars: read-out: Ki(app).
A further data set deals with T3, Kallikrein-2 (Homo sapiens, UniProt P20151).
T3 sequence (P20151 whole entry): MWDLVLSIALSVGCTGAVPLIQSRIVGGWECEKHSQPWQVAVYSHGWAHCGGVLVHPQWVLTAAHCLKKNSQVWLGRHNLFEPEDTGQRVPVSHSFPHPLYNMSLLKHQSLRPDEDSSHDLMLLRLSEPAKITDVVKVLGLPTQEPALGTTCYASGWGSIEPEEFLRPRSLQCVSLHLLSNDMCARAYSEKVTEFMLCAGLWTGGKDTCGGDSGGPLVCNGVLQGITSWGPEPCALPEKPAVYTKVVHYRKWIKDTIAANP
Kind of data set: Inhibition of recombinant human C-terminal 10His-tagged KLK2 (1 to 261 residues) expressed in mouse NS0 cells using fluorogenic PFR-AMC peptide as substrate after 5 mins by fluorescence based assay. Put shortly:
as §3

The target in data set [7] is Vitamin K-dependent protein C (Homo sapiens, UniProt P04070). Kind of data set: Inhibition of human activated protein C by fluorescence based assay. Put shortly: as §3
A further data set concerns the target Granzyme B (Homo sapiens, UniProt P10144). Kind of data set: Inhibition of recombinant human Granzyme B (21 to 247 residues) using […] Ac-IEPD-pNA peptide as substrate […]. The gist of the method:
as §2

For a further data set, the target named is Prothrombin (Homo sapiens, UniProt P00734). Kind of data set: Inhibition of recombinant human alpha thrombin using fluorogenic peptide as substrate by fluorescence based assay. Put shortly: as §2
Another data set has as its target Kallikrein-6 (Homo sapiens, UniProt Q92876). The data set is described as follows: Inhibition of recombinant human C-terminal His-tagged KLK6 isoform 1 (1 to 244 residues) expressed in HEK293 cells using fluorogenic Boc-QARAMC peptide as substrate by fluorescence based assay. The gist of the method: as §3
A further data set concerns the target T4, Cathepsin G (Homo sapiens, UniProt P08311).
T4 sequence (P08311 whole entry): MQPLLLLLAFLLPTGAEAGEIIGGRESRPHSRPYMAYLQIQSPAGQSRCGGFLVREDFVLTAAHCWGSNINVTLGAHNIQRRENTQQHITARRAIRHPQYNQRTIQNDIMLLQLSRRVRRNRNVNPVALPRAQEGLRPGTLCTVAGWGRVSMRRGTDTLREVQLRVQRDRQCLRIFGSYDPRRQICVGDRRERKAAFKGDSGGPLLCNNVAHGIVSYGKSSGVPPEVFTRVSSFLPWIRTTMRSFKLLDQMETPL
The data set is described as follows: Inhibition of recombinant human Cathepsin-G. Put shortly: as §2

Granzyme B, sequence (P10144 whole entry, the tested form may be a part): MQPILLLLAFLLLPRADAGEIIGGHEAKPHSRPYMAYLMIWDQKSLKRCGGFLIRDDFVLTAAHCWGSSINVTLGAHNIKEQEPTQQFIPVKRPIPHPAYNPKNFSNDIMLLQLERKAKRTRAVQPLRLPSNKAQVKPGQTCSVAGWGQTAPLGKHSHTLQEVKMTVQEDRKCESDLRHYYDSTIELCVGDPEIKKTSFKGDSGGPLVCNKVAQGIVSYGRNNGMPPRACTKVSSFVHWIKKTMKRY
Plasminogen, sequence (P00747 97-580 limits assumed): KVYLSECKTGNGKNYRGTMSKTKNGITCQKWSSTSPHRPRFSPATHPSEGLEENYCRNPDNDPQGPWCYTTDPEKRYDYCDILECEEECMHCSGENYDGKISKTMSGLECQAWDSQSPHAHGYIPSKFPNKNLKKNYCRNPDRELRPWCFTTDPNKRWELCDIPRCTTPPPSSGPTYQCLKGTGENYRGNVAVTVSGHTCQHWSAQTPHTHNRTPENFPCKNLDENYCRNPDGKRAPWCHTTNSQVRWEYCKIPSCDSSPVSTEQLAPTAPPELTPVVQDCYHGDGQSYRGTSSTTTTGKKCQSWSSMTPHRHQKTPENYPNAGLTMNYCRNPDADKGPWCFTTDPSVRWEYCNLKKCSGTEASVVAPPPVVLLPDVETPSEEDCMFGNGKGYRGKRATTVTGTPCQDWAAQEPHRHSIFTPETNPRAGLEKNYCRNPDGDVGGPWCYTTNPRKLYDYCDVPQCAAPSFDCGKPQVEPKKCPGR
Plasminogen, sequence (P00747 581-810 limits assumed): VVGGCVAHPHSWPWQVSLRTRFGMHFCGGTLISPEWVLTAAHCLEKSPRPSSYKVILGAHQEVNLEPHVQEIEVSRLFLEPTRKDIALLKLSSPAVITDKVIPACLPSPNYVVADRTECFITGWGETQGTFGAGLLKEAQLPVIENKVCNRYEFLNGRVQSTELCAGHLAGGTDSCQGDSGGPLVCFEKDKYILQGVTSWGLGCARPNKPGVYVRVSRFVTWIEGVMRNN
Vitamin K-dependent protein C, sequence (P04070 43-197 limits assumed): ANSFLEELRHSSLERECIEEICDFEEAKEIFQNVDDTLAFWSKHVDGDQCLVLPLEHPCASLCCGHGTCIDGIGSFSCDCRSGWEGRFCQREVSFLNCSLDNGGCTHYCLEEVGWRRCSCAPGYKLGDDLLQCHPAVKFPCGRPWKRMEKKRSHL
Vitamin K-dependent protein C, sequence (P04070 212-461 limits assumed): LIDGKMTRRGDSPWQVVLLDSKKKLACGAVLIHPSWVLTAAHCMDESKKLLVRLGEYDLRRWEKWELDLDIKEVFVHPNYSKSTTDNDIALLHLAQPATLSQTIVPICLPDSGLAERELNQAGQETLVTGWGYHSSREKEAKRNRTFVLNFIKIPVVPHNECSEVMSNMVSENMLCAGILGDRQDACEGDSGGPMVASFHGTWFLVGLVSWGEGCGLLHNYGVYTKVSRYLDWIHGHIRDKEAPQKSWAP

A word on the half-life: it is the time needed for the level to fall by half in the phase considered. As for `CC(=O)N[C@H]1CSCc2cc3cc(c2)CSC[C@H](NC(=O)[C@H](CCCCNC(=N)N)NC(=O)[C@H](Cc2ccc(O)cc2)NC(=O)[C@@H]2CCN2C(=O)[C@H](Cc2ccccc2)NC(=O)[C@H](CO)NC1=O)C(=O)N[C@@H](C)CN[C@@H](Cc1cnc[nH]1)C(=O)N[C@@H](CCC(N)=O)C(=O)N[C@@H](CC(=O)O)C(=O)N[C@@H](CC(C)C)C(=O)N[C@H](C(=O)O)CSC3`, the half-life at 4 µM in data set [1] and in [2] was above 24 h in each case. Further, the Ki was above 50 µM on Plasminogen; above 50 µM at Kallikrein-13 (hek293); 3.4 µM in data set [3]; above 50 µM on Kallikrein-12; 0.0027 µM in [6]; 10 µM on Kallikrein-2. For the same compound, the Ki (in data set [7]; on Granzyme B) was above 50 µM each time. The Vd in data set [4] turned out to be 0.44 L/kg. In [5], this compound gave a half-life of 39 h.

Regarding `CC(=O)N[C@H]1CSCc2cc3cc(c2)CSC[C@H](C(=O)N[C@@H](C)C(=O)N(C)CC(=O)N(C)CC(=O)N(C)CC(=O)N[C@H](CCCNC(=N)N)C(=O)N[C@H](CCCNC(=N)N)C(=O)O)NC(=O)[C@H](CC(C)C)NC(=O)[C@@H]2CCCN2C(=O)[C@H](C)NC(=O)[C@H](CC(=O)O)NC(=O)[C@H](Cc2c[nH]c4ccccc24)NC(=O)[C@@H]2CCCN2C(=O)[C@H](CSC3)NC(=O)[C@H](Cc2c[nH]c3ccccc23)NC(=O)[C@@H]2CCCN2C(=O)[C@H](CC(N)=O)NC(=O)[C@H](Cc2c[nH]c3ccccc23)NC(=O)[C@H]([C@@H](C)O)NC(=O)[C@H](CC(N)=O)NC1=O`, the Ki at Prothrombin was above 50 µM; at Kallikrein-6, above 50 µM; on Plasminogen, above 50 µM; on Kallikrein-13 (hek293), above 50 µM; in data set [3], 1.45 µM; at Kallikrein-12 it was above 50 µM. Moreover, the Ki in [6] is 0.0031 µM; on Kallikrein-2, above 50 µM; in data set [7] it was above 50 µM; at Granzyme B, above 50 µM; on Cathepsin G it was above 50 µM. Moreover, the half-life at 4 µM in data set [1] and in data set [2] was above 24 h throughout. Further, the Vd in data set [4] was determined as 0.93 L/kg.

Regarding `CC[C@H](C)[C@@H]1NC(=O)[C@H](CC(=O)O)NC(=O)[C@@H]2CCCN2C(=O)[C@H](Cc2ccc(O)cc2)NC(=O)[C@H](Cc2ccc(O)cc2)NC(=O)[C@H](C(C)C)NC(=O)[C@@H]2CSCc3cc(cc(c3)CSC[C@@H](C(=O)N[C@@H](C)C(=O)N(C)CC(=O)N(C)CC(=O)N(C)CC(=O)N[C@H](CCCNC(=N)N)C(=O)N[C@H](CCCNC(=N)N)C(=O)O)NC1=O)CSC[C@H](NC(C)=O)C(=O)N[C@@H](CO)C(=O)N[C@@H](Cc1ccccc1)C(=O)N1CCC1C(=O)N[C@@H](Cc1ccc(O)cc1)C(=O)N[C@@H](CCCCNC(=N)N)C(=O)N2` (stereo partly drawn), the Ki on Prothrombin was above 50 µM; at Kallikrein-6 it was above 50 µM; on Plasminogen, above 50 µM; at Kallikrein-13, 0.82 µM; in [3] it was 2.65 µM; at Kallikrein-12 it was above 50 µM. Besides, the Ki in data set [6] is 0.00086 µM; at Kallikrein-2, 10 µM; in [7] it was above 50 µM; on Granzyme B it was above 50 µM; at Cathepsin G it was above 50 µM. The same compound showed a half-life in data set [5] of 22 h.
